One series concerns the target T1, Aurora kinase A (Homo sapiens, UniProt O14965).
T1 sequence (O14965 whole entry): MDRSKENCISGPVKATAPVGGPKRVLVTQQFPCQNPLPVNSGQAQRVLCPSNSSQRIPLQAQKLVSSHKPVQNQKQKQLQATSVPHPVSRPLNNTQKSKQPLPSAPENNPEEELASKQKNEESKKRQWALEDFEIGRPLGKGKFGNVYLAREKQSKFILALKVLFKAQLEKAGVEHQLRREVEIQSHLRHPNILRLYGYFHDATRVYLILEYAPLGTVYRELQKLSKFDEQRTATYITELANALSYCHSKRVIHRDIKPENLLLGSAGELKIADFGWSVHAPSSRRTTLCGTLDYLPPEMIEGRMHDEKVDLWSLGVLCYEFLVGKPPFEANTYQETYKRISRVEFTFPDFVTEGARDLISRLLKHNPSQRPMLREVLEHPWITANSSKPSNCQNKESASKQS
The series can be described thus: Inhibition of AURKA (unknown origin). Summed up:
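Kinase inhibition was measured in two independent repeats, and IC50 is reported as their average with SD.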

Series [1] deals with MDA-MB-231. The series is described as follows: Cell cycle arrest in human MDA-MB-231 cells assessed as accumulation at S phase at 1 uM measured after 24 hrs by propidium iodide staining based flow cytometry (reference value: 19.84%). Format: functional. (In general: In flow cytometry, cells or beads pass a laser one at a time.)
The next series deals with 4T1. The series is described as follows: Antitumor activity against mouse 4T1 cells implanted in mouse assessed as tumor growth inhibition at 2 mg/kg, ip administered daily for 12 days relative to control. The following applies: 4T1, ip, 288 h, time 12 day, read-out: TGI. It counts as functional. In short, it runs like this: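 Orthotopic 4T1 tumor-bearing mice were randomized into four groups (n = 6) once tumors reached about 100 mm2. Groups received vehicle (saline), test compound at 1 or 2 mg/kg, or doxorubicin 1 mg/kg, all intraperitoneally every day. Tumor volume and body weight were measured daily. Inhibition ratio was computed against saline at study end, and tumors were weighed.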

The nature of series [2]: Acute toxicity in Kunming mouse assessed as development of ascites at 40 mg/kg, ip administered as single dose. Conditions: in vivo. Format: organism-based. Summed up:
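Kunming mice in four groups (n = 8, half male, half female) got one intraperitoneal dose of 10, 20 or 40 mg/kg, or vehicle. Body weights were recorded daily after dosing. Eyes, skin and fur were checked for clinical signs. Mortality was recorded. Mice were dissected to look for ascites and to assess liver volume.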

Series [3] deals with MDA-MB-231. The series can be described thus: Induction of apoptosis in human MDA-MB-231 cells assessed as viable cells at 1 uM measured after 24 hrs by annexin V-FITC/propidium iodide staining based flow cytometry (reference value: 90.9%). It counts as functional. Conditions: read-out: Activity.
Series [4] has as its system MDA-MB-231. The series is described as follows: Antiproliferative activity against human MDA-MB-231 cells assessed as reduction in cell viability measured after 5 days by beckman coulter counting method. It counts as functional, cell-based. Conditions: MDA-MB-231, 120 h.

Where only a bound is given, the exact number is not on record here.

The source of these data is ChEMBL document CHEMBL4732107, “Synthesis and anticancer activity evaluation of naphthalene-substituted triazole spirodienones” (Eur J Med Chem, 2021).

For `O=C1C=CC2(C=C1)OCC(=O)N2c1nc(-c2cccc3ccccc23)nn1-c1ccccc1`, the IC50 is greater than 100000 nM on Aurora kinase A and 50 nM with MDA-MB-231 [4]. The Activity in the series with MDA-MB-231 [1] was 36.99%; in series [2], “Toxic”. In addition, the inhibition in vivo at 2 mg/kg in the series on 4T1 worked out at 38.8%. The viability at 1 µM with MDA-MB-231 [3] stood at 35.7%.

The term IC50 denotes the concentration that inhibits the measured activity by half.
